In ChEMBL document CHEMBL4251549, “Design, synthesis and biological evaluation of nitrogen-containing macrocyclic bisbibenzyl derivatives as potent anticancer agents by targeting the lysosome” (Eur J Med Chem, 2017):
Active and inactive are the calls of the source. The calls are words filed in the database; no cut-off is given here.

How the values were obtained:
A549 [1] = experiment: Antiproliferative activity in human A549 cells after 48 hrs by MTT assay; format: functional, cell-based; settings: A549, 48 h
Outline: (§1)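 Cells exposed to compound for 48 h. Viability read by MTT, with absorbance of the solubilised MTT product at 570 nm. IC50 derived from at least three independent experiments.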

MCF7 [2] = experiment: Antiproliferative activity in human MCF7 cells after 48 hrs by MTT assay; format: functional, cell-based; settings: MCF7, 48 h; outline: as §1
K562 [3] = experiment: Antiproliferative activity in human K562 cells after 48 hrs by MTT assay; format: functional, cell-based; settings: K562, 48 h; outline: as §1
MCF7 [4] = experiment: Potency index, ratio of ADR IC50 to compound IC50 for antiproliferative activity in human MCF7 cells; format: functional
K562 [5] = experiment: Potency index, ratio of ADR IC50 to compound IC50 for antiproliferative activity in human K562 cells; format: functional
A549 [6] = experiment: Induction of lysosomal rupture in human A549 cells 1 to 2 uM after 6 hrs by LysoTracker/AO dye based confocal microscopic analysis; format: functional, cell-based
Outline: (§2)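 A549 treated 6 h, then loaded with LysoTracker Red (50 nm) or acridine orange (5 mg/mL). Lysosomal integrity imaged by confocal microscopy, with rupture scored as "pale cells" showing fewer dye-accumulating lysosomes.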

A549 [7] = experiment: Potency index, ratio of ADR IC50 to compound IC50 for antiproliferative activity in human A549 cells; format: functional
A549 [8] = experiment: Induction of lysosomal rupture in human A549 cells 1 to 2 uM after 6 hrs by LysoTracker/AO dye based flow cytometric analysis; format: functional, cell-based
Outline: (§3)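 A549 treated 6 h, then exposed to LysoTracker Red (50 nm) or acridine orange (5 mg/mL). Loss of lysosomal dye retention measured by flow cytometry on a FACSCalibur.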

A549 [9] = experiment: Induction of apoptosis in human A549 cells assessed as early apoptotic cells at 1 uM after 8 hrs by Annexin V-FITC/propidium iodide staining based flow cytometry (reference value: 0.03%); format: functional
Outline: (§4)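 A549 seeded at 5 × 10^5 per well and exposed to varying concentrations for 8 h. Harvested, washed twice in ice-cold PBS (0.01 M, pH 7.2), spun 5 min at 200 g, then stained with Annexin V-FITC/PI. Analysed by flow cytometry: Annexin V+/PI− scored apoptotic, double-positive necrotic or late apoptotic. Mean ± SD of three independent experiments.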

A549 [10] = experiment: Induction of apoptosis in human A549 cells assessed as late apoptotic cells at 1 uM after 8 hrs by Annexin V-FITC/propidium iodide staining based flow cytometry (reference value: 0.02%); format: functional; outline: as §4
A549 [11] = experiment: Induction of apoptosis in human A549 cells assessed as cell shrinkage at 0.5 to 1 uM after 8 hrs by DAPI staining based fluorescence microscopic analysis; format: functional
Outline: (§5)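 A549 seeded on glass coverslips at 5 × 10^4/mL and grown 24 h, then treated 8 h. Washed in cold PBS and fixed in cold methanol/acetone (1:1). Stained with DAPI ([…]) for 10 min at room temperature, washed with PBS/Triton X-100, mounted in PBS:glycerol 1:1. Nuclear morphology examined by fluorescence microscopy.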

A549 [12] = experiment: Induction of apoptosis in human A549 cells assessed as formation of granular apoptotic body at 0.5 to 1 uM after 8 hrs by DAPI staining based fluorescence microscopic analysis; format: functional, cell-based; outline: as §5
A549 [13] = experiment: Induction of apoptosis in human A549 cells assessed as necrotic cells at 1 uM after 8 hrs by Annexin V-FITC/propidium iodide staining based flow cytometry (reference value: 0.06%); format: functional; outline: as §4
A549 [14] = experiment: Antiproliferative activity in human A549 cells at 1.5 to 3 uM up to 20 hrs by xCELLigence RTCA SP based cellular impedance analysis; format: functional, cell-based
Outline: (§6)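 After compound treatment, A549 cells plated at 2000 cells/well on E-plates. Proliferation tracked over time as real-time cellular impedance on an xCELLigence RTCA DP instrument. Hydroxychloroquine was the positive control. Representative of three independent experiments.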

A549 [15] = experiment: Induction of lysosomal rupture in human A549 cells 2 to 4 uM after 6 hrs by LysoTracker/AO dye based confocal microscopic analysis; format: functional, cell-based; outline: as §2
A549 [16] = experiment: Induction of apoptosis in human A549 cells assessed as cell shrinkage at 2 to 4 uM after 8 hrs by DAPI staining based fluorescence microscopic analysis; format: functional; outline: as §5
A549 [17] = experiment: Antiproliferative activity in human A549 cells at 1.5 to 3 uM up to 5 hrs by xCELLigence RTCA SP based cellular impedance analysis; format: functional, cell-based; outline: as §6
A549 [18] = experiment: Induction of lysosomal rupture in human A549 cells 2 to 4 uM after 6 hrs by LysoTracker/AO dye based flow cytometric analysis; format: functional, cell-based; outline: as §3
A549 [19] = experiment: Antiproliferative activity in human A549 cells at 1.5 to 3 uM after 60 hrs by xCELLigence RTCA SP based cellular impedance analysis; format: functional, cell-based; outline: as §6
A549 [20] = experiment: Induction of apoptosis in human A549 cells assessed as necrotic cells at 50 ug/ml after 8 hrs by Annexin V-FITC/propidium iodide staining based flow cytometry (reference value: 0.06%); format: functional; outline: as §4
A549 [21] = experiment: Antiproliferative activity in human A549 cells at 25 ug/ml up to 20 hrs by xCELLigence RTCA SP based cellular impedance analysis; format: functional, cell-based; outline: as §6
A549 [22] = experiment: Induction of apoptosis in human A549 cells assessed as late apoptotic cells at 50 ug/ml after 8 hrs by Annexin V-FITC/propidium iodide staining based flow cytometry (reference value: 0.02%); format: functional; outline: as §4
A549 [23] = experiment: Antiproliferative activity in human A549 cells at 25 ug/ml after 60 hrs by […] based cellular impedance analysis; format: functional, cell-based
A549 [24] = experiment: Induction of apoptosis in human A549 cells assessed as early apoptotic cells at 50 ug/ml after 8 hrs by Annexin V-FITC/propidium iodide staining based flow cytometry (reference value: 0.03%); format: functional; outline: as §4

| Compound | IC50 (A549 [1]) [µM] | IC50 (MCF7 [2]) [µM] | IC50 (K562 [3]) [µM] | other results |
| --- | --- | --- | --- | --- |
| Oc1ccc2cc1Oc1ccc(cc1)CCc1ccc(CN3CCCCC3)c(O)c1-c1ccc(cc1O)CC2 | 7.12 | 5.07 | 5.88 | – |
| CCCCN(CCCC)Cc1cc2cc(c1O)Oc1ccc(cc1)CCc1ccc(CN(CCCC)CCCC)c(O)c1-c1ccc(cc1O)CC2 | > 20 | > 20 | > 20 | – |
| c1cc2c(c(OCCN3CCOCC3)c1)-c1ccc(cc1OCCN1CCOCC1)CCc1ccc(OCCN3CCOCC3)c(c1)Oc1ccc(cc1)CC2 | 5.23 | 4.19 | 3.43 | – |
| Oc1ccc2cc1Oc1ccc(cc1)CCc1cccc(OCCN3CCOCC3)c1-c1ccc(cc1O)CC2 | 7.49 | 5.02 | 10.1 | – |
| Oc1ccc2cc1Oc1ccc(cc1)CCc1cccc(OCCCN3CCCC3)c1-c1ccc(cc1O)CC2 | 4.53 | 3.68 | 2.94 | – |
| Oc1ccc2cc1Oc1ccc(cc1)CCc1cccc(OCCN3CCCCC3)c1-c1ccc(cc1O)CC2 | 2.13 | 2.49 | 2.31 | – |
| Oc1cc2ccc1-c1c(ccc(CN3CCCCC3)c1O)CCc1ccc(cc1)Oc1cc(cc(CN3CCCCC3)c1O)CC2 | 4.85 | 2.04 | 0.66 | – |
| CN(CCO)Cc1ccc2c(c1O)-c1ccc(cc1O)CCc1ccc(O)c(c1)Oc1ccc(cc1)CC2 | 9.07 | 8.28 | 9.19 | – |
| CCCCN(CCCC)Cc1ccc2c(c1O)-c1ccc(cc1O)CCc1ccc(O)c(c1)Oc1ccc(cc1)CC2 | > 20 | > 20 | > 20 | – |
| CN(C)CCCOc1ccc2cc1Oc1ccc(cc1)CCc1cccc(OCCCN(C)C)c1-c1ccc(cc1OCCCN(C)C)CC2 | 1.44 | 3.05 | 2.5 | – |
| Oc1cc2ccc1-c1c(ccc(CN3CCOCC3)c1O)CCc1ccc(cc1)Oc1cc(cc(CN3CCOCC3)c1O)CC2 | > 20 | > 20 | > 20 | – |
| CCN(CC)Cc1cc2cc(c1O)Oc1ccc(cc1)CCc1ccc(CN(CC)CC)c(O)c1-c1ccc(cc1O)CC2 | 3.78 | 1.05 | 1.86 | – |
| CN(C)CCOc1ccc2cc1Oc1ccc(cc1)CCc1cccc(OCCN(C)C)c1-c1ccc(cc1OCCN(C)C)CC2 | 0.51 | 0.23 | 0.19 | Ratio IC50 (MCF7 [4]): 3 - 10; Ratio IC50 (K562 [5]): 3 - 10; Activity (A549 [6]): Active; Ratio IC50 (A549 [7]): 3 - 10; Activity (A549 [8]): Active; Activity (A549 [9]): 0.55%; Activity (A549 [10]): 26.69%; Activity (A549 [11]): Active; Activity (A549 [12]): Active; Activity (A549 [13]): 52.68% |
| Oc1ccc2cc1Oc1ccc(cc1)CCc1ccc(CN3CCSCC3)c(O)c1-c1ccc(cc1O)CC2 | 16.3 | 15.8 | 13.4 | – |
| CC(C)(C)OC(=O)N1CCN(Cc2ccc3c(c2O)-c2ccc(cc2O)CCc2ccc(O)c(c2)Oc2ccc(cc2)CC3)CC1 | > 20 | > 20 | > 20 | – |
| Oc1ccc2cc1Oc1ccc(cc1)CCc1ccc(CN3CCC(O)CC3)c(O)c1-c1ccc(cc1O)CC2 | 5.74 | 9.05 | 7.07 | – |
| CN1CCN(Cc2ccc3c(c2O)-c2ccc(cc2O)CCc2ccc(O)c(c2)Oc2ccc(cc2)CC3)CC1 | 5.59 | 6.02 | 3.31 | – |
| Oc1ccc2cc1Oc1ccc(cc1)CCc1cccc(OCCN3CCCCCC3)c1-c1ccc(cc1O)CC2 | 2.98 | 3.03 | 2.73 | – |
| Oc1cc2ccc1-c1c(ccc(CN3CCN(Cc4ccccc4)CC3)c1O)CCc1ccc(cc1)Oc1cc(cc(CN3CCN(Cc4ccccc4)CC3)c1O)CC2 | > 20 | > 20 | > 20 | – |
| O=[N+]([O-])c1cc2cc(c1O)Oc1ccc(cc1)CCc1cccc(O)c1-c1ccc(cc1O)CC2 | > 20 | > 20 | > 20 | – |
| COc1ccc(N2CCN(Cc3ccc4c(c3O)-c3ccc(cc3O)CCc3ccc(O)c(c3)Oc3ccc(cc3)CC4)CC2)cc1 | > 20 | > 20 | > 20 | – |
| Oc1ccc2cc1Oc1ccc(cc1)CCc1cccc(OCCN3CCCC3)c1-c1ccc(cc1O)CC2 | 2.02 | 2.42 | 2.22 | – |
| Oc1cc2ccc1-c1c(ccc(CN3CCCC3)c1O)CCc1ccc(cc1)Oc1cc(cc(CN3CCCC3)c1O)CC2 | 0.99 | 0.43 | 0.8 | Activity (A549 [14]): Active; Activity (A549 [15]): Active; Activity (A549 [16]): Active; Activity (A549 [17]): Active; Activity (A549 [18]): Active; Activity (A549 [19]): Active |
| CN(C)CCOc1cccc2c1-c1ccc(cc1O)CCc1ccc(O)c(c1)Oc1ccc(cc1)CC2 | 1.3 | 2.38 | 1.56 | – |
| c1cc2c(c(OCCN3CCCC3)c1)-c1ccc(cc1OCCN1CCCC1)CCc1ccc(OCCN3CCCC3)c(c1)Oc1ccc(cc1)CC2 | 1.04 | 0.88 | 1.79 | – |
| CCN(CCO)CCCC(C)Nc1ccnc2cc(Cl)ccc12 (configuration not stated) [HYDROXYCHLOROQUINE] | – | – | – | Activity (A549 [20]): 10.37%; Activity (A549 [21]): Active; Activity (A549 [22]): 2.85%; Activity (A549 [23]): Active; Activity (A549 [24]): 2.96% |
| CN(CCO)Cc1cc2cc(c1O)Oc1ccc(cc1)CCc1ccc(CN(C)CCO)c(O)c1-c1ccc(cc1O)CC2 | 5.21 | 6 | 5.67 | – |
| Oc1ccc2cc1Oc1ccc(cc1)CCc1ccc(CN3CCCC3)c(O)c1-c1ccc(cc1O)CC2 | 2.26 | 2.41 | 4.82 | – |
